Activity calls are given as the source filed them. No cut-off for these calls is given here.
Tests used:
Type in all cases: functional
Bromus sterilis [1] = assay: Herbicidal activity against Bromus sterilis assessed as diameter of leaf necrosis at 250 ug/ml measured after 2 days post compound treatment by leaf puncture assay
How it was run: (§1)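 Detached leaf segments (about 5 cm) from young greenhouse-grown plants, each with a superficial puncture lesion (0.5 mm) made by glass capillary. Compound dissolved in DMSO, diluted with distilled water (final DMSO 2%), 8 µL droplet applied. Segments held on moist filter paper at 25 °C under continuous fluorescent light (10000 lux). DMSO droplets as control. Necrosis scored visually on a 0–3 scale at day 2.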

[2] = test system: Avena sterilis subsp. ludoviciana; assay: Herbicidal activity against Avena sterilis subsp. ludoviciana assessed as diameter of leaf necrosis at 250 ug/ml measured after 2 days post compound treatment by leaf puncture assay; how it was run: as §1
Echinochloa crus-galli [3] = assay: Herbicidal activity against Echinochloa crus-galli (barnyard grass) assessed as diameter of leaf necrosis at 250 ug/ml measured after 2 days post compound treatment by leaf puncture assay; how it was run: as §1
Digitaria sanguinalis [4] = assay: Herbicidal activity against Digitaria sanguinalis (hairy crabgrass) assessed as diameter of leaf necrosis at 100 ug/ml measured after 2 days post compound treatment by leaf puncture assay; how it was run: as §1
[5] = test system: Avena sterilis subsp. ludoviciana; assay: Herbicidal activity against Avena sterilis subsp. ludoviciana assessed as diameter of leaf necrosis at 100 ug/ml measured after 2 days post compound treatment by leaf puncture assay; how it was run: as §1
Diplotaxis erucoides [6] = assay: Herbicidal activity against Diplotaxis erucoides assessed as diameter of leaf necrosis at 250 ug/ml measured after 2 days post compound treatment by leaf puncture assay; how it was run: as §1
Amaranthus retroflexus [7] = assay: Herbicidal activity against Amaranthus retroflexus assessed as diameter of leaf necrosis at 100 ug/ml measured after 2 days post compound treatment by leaf puncture assay; how it was run: as §1
Chenopodium album [8] = assay: Herbicidal activity against Chenopodium album assessed as diameter of leaf necrosis at 50 ug/ml measured after 2 days post compound treatment by leaf puncture assay; how it was run: as §1
Setaria viridis [9] = assay: Herbicidal activity against Setaria viridis assessed as diameter of leaf necrosis at 100 ug/ml measured after 2 days post compound treatment by leaf puncture assay; how it was run: as §1
Convolvulus arvensis [10] = assay: Herbicidal activity against Convolvulus arvensis assessed as diameter of leaf necrosis at 100 ug/ml measured after 2 days post compound treatment by leaf puncture assay; how it was run: as §1
Echinochloa crus-galli [11] = assay: Herbicidal activity against Echinochloa crus-galli (barnyard grass) assessed as diameter of leaf necrosis at 50 ug/ml measured after 2 days post compound treatment by leaf puncture assay; how it was run: as §1
Sonchus oleraceus [12] = assay: Herbicidal activity against Sonchus oleraceus assessed as diameter of leaf necrosis at 100 ug/ml measured after 2 days post-compound treatment by leaf puncture assay; how it was run: as §1
Bromus sterilis [13] = assay: Herbicidal activity against Bromus sterilis assessed as diameter of leaf necrosis at 100 ug/ml measured after 2 days post compound treatment by leaf puncture assay; how it was run: as §1
Echinochloa crus-galli [14] = assay: Herbicidal activity against Echinochloa crus-galli (barnyard grass) assessed as diameter of leaf necrosis at 100 ug/ml measured after 2 days post compound treatment by leaf puncture assay; how it was run: as §1
Phalaris canariensis [15] = assay: Herbicidal activity against Phalaris canariensis assessed as diameter of leaf necrosis at 50 ug/ml measured after 2 days post compound treatment by leaf puncture assay; how it was run: as §1
Sonchus oleraceus [16] = assay: Herbicidal activity against Sonchus oleraceus assessed as diameter of leaf necrosis at 250 ug/ml measured after 2 days post-compound treatment by leaf puncture assay; how it was run: as §1
Setaria viridis [17] = assay: Herbicidal activity against Setaria viridis assessed as diameter of leaf necrosis at 50 ug/ml measured after 2 days post compound treatment by leaf puncture assay; how it was run: as §1
Chenopodium album [18] = assay: Herbicidal activity against Chenopodium album assessed as diameter of leaf necrosis at 250 ug/ml measured after 2 days post compound treatment by leaf puncture assay; how it was run: as §1
Cynodon dactylon [19] = assay: Herbicidal activity against Cynodon dactylon assessed as diameter of leaf necrosis at 100 ug/ml measured after 2 days post compound treatment by leaf puncture assay; how it was run: as §1
Digitaria sanguinalis [20] = assay: Herbicidal activity against Digitaria sanguinalis (hairy crabgrass) assessed as diameter of leaf necrosis at 50 ug/ml measured after 2 days post compound treatment by leaf puncture assay; how it was run: as §1
Bromus sterilis [21] = assay: Herbicidal activity against Bromus sterilis assessed as diameter of leaf necrosis at 50 ug/ml measured after 2 days post compound treatment by leaf puncture assay; how it was run: as §1
Sonchus oleraceus [22] = assay: Herbicidal activity against Sonchus oleraceus assessed as diameter of leaf necrosis at 50 ug/ml measured after 2 days post-compound treatment by leaf puncture assay; how it was run: as §1
[23] = test system: Avena sterilis subsp. ludoviciana; assay: Herbicidal activity against Avena sterilis subsp. ludoviciana assessed as diameter of leaf necrosis at 50 ug/ml measured after 2 days post compound treatment by leaf puncture assay; how it was run: as §1
Digitaria sanguinalis [24] = assay: Herbicidal activity against Digitaria sanguinalis (hairy crabgrass) assessed as diameter of leaf necrosis at 250 ug/ml measured after 2 days post compound treatment by leaf puncture assay; how it was run: as §1
Oloptum miliaceum [25] = assay: Herbicidal activity against Piptatherum miliaceum assessed as diameter of leaf necrosis at 250 ug/ml measured after 2 days post compound treatment by leaf puncture assay; how it was run: as §1
Cynodon dactylon [26] = assay: Herbicidal activity against Cynodon dactylon assessed as diameter of leaf necrosis at 50 ug/ml measured after 2 days post compound treatment by leaf puncture assay; how it was run: as §1
Diplotaxis erucoides [27] = assay: Herbicidal activity against Diplotaxis erucoides assessed as diameter of leaf necrosis at 100 ug/ml measured after 2 days post compound treatment by leaf puncture assay; how it was run: as §1
Amaranthus retroflexus [28] = assay: Herbicidal activity against Amaranthus retroflexus assessed as diameter of leaf necrosis at 250 ug/ml measured after 2 days post compound treatment by leaf puncture assay; how it was run: as §1
Cynodon dactylon [29] = assay: Herbicidal activity against Cynodon dactylon assessed as diameter of leaf necrosis at 250 ug/ml measured after 2 days post compound treatment by leaf puncture assay; how it was run: as §1
Phalaris canariensis [30] = assay: Herbicidal activity against Phalaris canariensis assessed as diameter of leaf necrosis at 250 ug/ml measured after 2 days post compound treatment by leaf puncture assay; how it was run: as §1
Diplotaxis erucoides [31] = assay: Herbicidal activity against Diplotaxis erucoides assessed as diameter of leaf necrosis at 50 ug/ml measured after 2 days post compound treatment by leaf puncture assay; how it was run: as §1
Convolvulus arvensis [32] = assay: Herbicidal activity against Convolvulus arvensis assessed as diameter of leaf necrosis at 250 ug/ml measured after 2 days post compound treatment by leaf puncture assay; how it was run: as §1
Amaranthus retroflexus [33] = assay: Herbicidal activity against Amaranthus retroflexus assessed as diameter of leaf necrosis at 50 ug/ml measured after 2 days post compound treatment by leaf puncture assay; how it was run: as §1
Phalaris canariensis [34] = assay: Herbicidal activity against Phalaris canariensis assessed as diameter of leaf necrosis at 100 ug/ml measured after 2 days post compound treatment by leaf puncture assay; how it was run: as §1
Oloptum miliaceum [35] = assay: Herbicidal activity against Piptatherum miliaceum assessed as diameter of leaf necrosis at 100 ug/ml measured after 2 days post compound treatment by leaf puncture assay; how it was run: as §1
Setaria viridis [36] = assay: Herbicidal activity against Setaria viridis assessed as diameter of leaf necrosis at 250 ug/ml measured after 2 days post compound treatment by leaf puncture assay; how it was run: as §1
Convolvulus arvensis [37] = assay: Herbicidal activity against Convolvulus arvensis assessed as diameter of leaf necrosis at 50 ug/ml measured after 2 days post compound treatment by leaf puncture assay; how it was run: as §1
Oloptum miliaceum [38] = assay: Herbicidal activity against Piptatherum miliaceum assessed as diameter of leaf necrosis at 50 ug/ml measured after 2 days post compound treatment by leaf puncture assay; how it was run: as §1
Chenopodium album [39] = assay: Herbicidal activity against Chenopodium album assessed as diameter of leaf necrosis at 100 ug/ml measured after 2 days post compound treatment by leaf puncture assay; how it was run: as §1

SMILES | Activity (Bromus sterilis [1]) | Activity [2] | Activity (Echinochloa crus-galli [3]) | Activity (Digitaria sanguinalis [4]) | Activity [5] | Activity (Diplotaxis erucoides [6]) | Activity (Amaranthus retroflexus [7]) | Activity (Chenopodium album [8]) | Activity (Setaria viridis [9]) | Activity (Convolvulus arvensis [10]) | Activity (Echinochloa crus-galli [11]) | Activity (Sonchus oleraceus [12]) | Activity (Bromus sterilis [13]) | Activity (Echinochloa crus-galli [14]) | Activity (Phalaris canariensis [15]) | Activity (Sonchus oleraceus [16]) | Activity (Setaria viridis [17]) | Activity (Chenopodium album [18]) | Activity (Cynodon dactylon [19]) | Activity (Digitaria sanguinalis [20]) | further results
CC(C)=C[C@H]1C[C@H](C)[C@]2(CC[C@]3(C)C[C@@H]4C(C)=CC(=O)[C@H]4/C(CO)=C\C[C@H]32)O1 | inactive | inactive | inactive | inactive | inactive | inactive | inactive | inactive | inactive | inactive | inactive | inactive | inactive | inactive | inactive | inactive | inactive | inactive | inactive | inactive | Activity (Bromus sterilis [21]): inactive; Activity (Sonchus oleraceus [22]): inactive; Activity [23]: inactive; Activity (Digitaria sanguinalis [24]): inactive; Activity (Oloptum miliaceum [25]): inactive; Activity (Cynodon dactylon [26]): inactive; Activity (Diplotaxis erucoides [27]): inactive; Activity (Amaranthus retroflexus [28]): inactive; Activity (Cynodon dactylon [29]): inactive; Activity (Phalaris canariensis [30]): inactive; Activity (Diplotaxis erucoides [31]): inactive; Activity (Convolvulus arvensis [32]): inactive; Activity (Amaranthus retroflexus [33]): inactive; Activity (Phalaris canariensis [34]): inactive; Activity (Oloptum miliaceum [35]): inactive; Activity (Setaria viridis [36]): inactive; Activity (Convolvulus arvensis [37]): inactive; Activity (Oloptum miliaceum [38]): inactive; Activity (Chenopodium album [39]): inactive
CC(C)=C[C@H]1C[C@H](C)[C@]2(CC[C@]3(C)C[C@H]4[C@H](C(=O)C[C@@]4(C)O)/C(C=O)=C\C[C@H]32)O1 [OPHIOBOLIN A] | >3 mm | >3 mm | >3 mm | >3 mm | >3 mm | 2 mm | 2 mm | 2 mm | >3 mm | 2 mm | >3 mm | >3 mm | 2 mm | >3 mm | >3 mm | >3 mm | >3 mm | >3 mm | inactive | >3 mm | Activity (Bromus sterilis [21]): 1 mm; Activity (Sonchus oleraceus [22]): >3 mm; Activity [23]: >3 mm; Activity (Digitaria sanguinalis [24]): >3 mm; Activity (Oloptum miliaceum [25]): >3 mm; Activity (Cynodon dactylon [26]): inactive; Activity (Diplotaxis erucoides [27]): 2 mm; Activity (Amaranthus retroflexus [28]): >3 mm; Activity (Cynodon dactylon [29]): 1 mm; Activity (Phalaris canariensis [30]): >3 mm; Activity (Diplotaxis erucoides [31]): 2 mm; Activity (Convolvulus arvensis [32]): 2 mm; Activity (Amaranthus retroflexus [33]): 2 mm; Activity (Phalaris canariensis [34]): >3 mm; Activity (Oloptum miliaceum [35]): 2 mm; Activity (Setaria viridis [36]): >3 mm; Activity (Convolvulus arvensis [37]): 2 mm; Activity (Oloptum miliaceum [38]): 1 mm; Activity (Chenopodium album [39]): 2 mm
CC(C)=C[C@H]1C[C@H](C)[C@]2(CC[C@]3(C)C[C@@H]4C(C)=CC(=O)[C@H]4/C(C=O)=C\C[C@H]32)O1 [3-ANHYDRO-6-EPI-OPHIOBOLIN A] | 1 mm | inactive | 1 mm | 1 mm | inactive | >3 mm | inactive | inactive | 2 mm | inactive | 1 mm | 1 mm | 1 mm | 1 mm | 1 mm | 1 mm | 2 mm | 1 mm | inactive | inactive | Activity (Bromus sterilis [21]): 1 mm; Activity (Sonchus oleraceus [22]): inactive; Activity [23]: inactive; Activity (Digitaria sanguinalis [24]): 1 mm; Activity (Oloptum miliaceum [25]): 1 mm; Activity (Cynodon dactylon [26]): inactive; Activity (Diplotaxis erucoides [27]): >3 mm; Activity (Amaranthus retroflexus [28]): inactive; Activity (Cynodon dactylon [29]): inactive; Activity (Phalaris canariensis [30]): 1 mm; Activity (Diplotaxis erucoides [31]): 2 mm; Activity (Convolvulus arvensis [32]): inactive; Activity (Amaranthus retroflexus [33]): inactive; Activity (Phalaris canariensis [34]): 1 mm; Activity (Oloptum miliaceum [35]): 1 mm; Activity (Setaria viridis [36]): 2 mm; Activity (Convolvulus arvensis [37]): inactive; Activity (Oloptum miliaceum [38]): 1 mm; Activity (Chenopodium album [39]): 1 mm
CC(C)=C[C@H]1C[C@H](C)[C@]2(CC[C@]3(C)C[C@H]4[C@@H](C(=O)C[C@@]4(C)O)/C(C=O)=C\C[C@H]32)O1 [6-EPI-OHPIOBOLIN A] | 2 mm | 2 mm | 2 mm | 2 mm | 2 mm | 2 mm | 1 mm | 2 mm | >3 mm | 2 mm | 1 mm | >3 mm | 1 mm | 2 mm | 1 mm | >3 mm | >3 mm | >3 mm | 1 mm | 2 mm | Activity (Bromus sterilis [21]): 1 mm; Activity (Sonchus oleraceus [22]): >3 mm; Activity [23]: 2 mm; Activity (Digitaria sanguinalis [24]): >3 mm; Activity (Oloptum miliaceum [25]): 2 mm; Activity (Cynodon dactylon [26]): inactive; Activity (Diplotaxis erucoides [27]): 2 mm; Activity (Amaranthus retroflexus [28]): 1 mm; Activity (Cynodon dactylon [29]): 2 mm; Activity (Phalaris canariensis [30]): >3 mm; Activity (Diplotaxis erucoides [31]): 2 mm; Activity (Convolvulus arvensis [32]): 2 mm; Activity (Amaranthus retroflexus [33]): 1 mm; Activity (Phalaris canariensis [34]): 2 mm; Activity (Oloptum miliaceum [35]): 1 mm; Activity (Setaria viridis [36]): >3 mm; Activity (Convolvulus arvensis [37]): 2 mm; Activity (Oloptum miliaceum [38]): 1 mm; Activity (Chenopodium album [39]): 2 mm

Source: ChEMBL document CHEMBL3046406, “Herbicidal potential of ophiobolins produced by Drechslera gigantea” (2006)
